Source: ChEMBL document CHEMBL5058577, “EUbOPEN Chemogenomics Library 2 (Multiplex)” (2022)

Test system: HEK-293T
Experiment: Multiplex assay against HEK293T
Type: toxicity, cell-based
Settings: human
Outline: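 With compound added, live cells were imaged on a CQ1 microscope at 37°C and 5% CO2; staining with Hoechst33342, BioTracker Green Microtubule Cytoskeleton Dye, MitoTracker Red and Annexin V Alexa Fluor 680 had been done at seeding. The CellPathfinder machine-learning gating scheme split cells into Hoechst high-intensity objects or normal cells, normal cells into healthy, pyknosed or fragmented nuclei, and pyknosed cells into mitotic or apoptotic. The tubulin, mitochondrial-mass and membrane-permeability phenotypes are per cents of healthy-nucleus cells.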

[1] = 12 h, 1 µM, compound concentration 1 uM, replicate 1
[2] = 12 h, 1 µM, compound concentration 1 uM, replicate 2
[3] = 12 h, 10 µM, compound concentration 10 uM, replicate 1
[4] = 12 h, 10 µM, compound concentration 10 uM, replicate 2
[5] = 24 h, 1 µM, compound concentration 1 uM, replicate 1
[6] = 24 h, 1 µM, compound concentration 1 uM, replicate 2
[7] = 24 h, 10 µM, compound concentration 10 uM, replicate 1
[8] = 24 h, 10 µM, compound concentration 10 uM, replicate 2
[9] = 48 h, 1 µM, compound concentration 1 uM, replicate 1
[10] = 48 h, 1 µM, compound concentration 1 uM, replicate 2
[11] = 48 h, 10 µM, compound concentration 10 uM, replicate 1
[12] = 48 h, 10 µM, compound concentration 10 uM, replicate 2

COc1cc2nc(N3CCN(C(=O)c4ccco4)CC3)nc(N)c2cc1OC.Cl [PRAZOSIN HYDROCHLORIDE]
Population Apoptotic (%) [1]: 32%
Population Fragmented Nuclei (%) [1]: 10%
Population Healthy Nuclei (%) [1]: 77%
Population Hoechst High Intensity Objects (%) [1]: 6%
Population Membrane Permeable-Phenotype (%) [1]: 0%
Population Mitochondria Different-Phenotype (%) [1]: 35%
Population Mitotic Cells (%) [1]: 67%
Population Normal (%) [1]: 93%
Population Pyknosed Nuclei (%) [1]: 11%
Population Tubulin-Different-Phenotype (%) [1]: 23%
Total Cell Count [1]: 448
Population Apoptotic (%) [2]: 56%
Population Fragmented Nuclei (%) [2]: 6%
Population Mitochondria Different-Phenotype (%) [2]: 66%
Population Mitotic Cells (%) [2]: 43%
Population Pyknosed Nuclei (%) [2]: 16%
Population Tubulin-Different-Phenotype (%) [2]: 22%
Total Cell Count [2]: 290
Population Apoptotic (%) [3]: 38%
Population Fragmented Nuclei (%) [3]: 9%
Population Healthy Nuclei (%) [3]: 75%
Population Hoechst High Intensity Objects (%) [3]: 10%
Population Membrane Permeable-Phenotype (%) [3]: 0%
Population Mitochondria Different-Phenotype (%) [3]: 62%
Population Mitotic Cells (%) [3]: 61%
Population Normal (%) [3]: 89%
Population Pyknosed Nuclei (%) [3]: 14%
Population Tubulin-Different-Phenotype (%) [3]: 45%
Total Cell Count [3]: 348
Population Apoptotic (%) [4]: 55%
Population Fragmented Nuclei (%) [4]: 5%
Population Healthy Nuclei (%) [4]: 77%
Population Hoechst High Intensity Objects (%) [4]: 9%
Population Mitochondria Different-Phenotype (%) [4]: 61%
Population Mitotic Cells (%) [4]: 44%
Population Normal (%) [4]: 90%
Population Pyknosed Nuclei (%) [4]: 16%
Population Tubulin-Different-Phenotype (%) [4]: 25%
Total Cell Count [4]: 404
Population Apoptotic (%) [5]: 38%
Population Fragmented Nuclei (%) [5]: 9%
Population Healthy Nuclei (%) [5]: 82%
Population Hoechst High Intensity Objects (%) [5]: 3%
Population Membrane Permeable-Phenotype (%) [5]: 0%
Population Mitochondria Different-Phenotype (%) [5]: 25%
Population Mitotic Cells (%) [5]: 61%
Population Normal (%) [5]: 96%
Population Pyknosed Nuclei (%) [5]: 7%
Population Tubulin-Different-Phenotype (%) [5]: 10%
Total Cell Count [5]: 660
Population Apoptotic (%) [6]: 51%
Population Healthy Nuclei (%) [6]: 80%
Population Hoechst High Intensity Objects (%) [6]: 5%
Population Mitochondria Different-Phenotype (%) [6]: 45%
Population Mitotic Cells (%) [6]: 48%
Population Normal (%) [6]: 94%
Population Pyknosed Nuclei (%) [6]: 10%
Population Tubulin-Different-Phenotype (%) [6]: 16%
Total Cell Count [6]: 364
Population Apoptotic (%) [7]: 50%
Population Fragmented Nuclei (%) [7]: 12%
Population Healthy Nuclei (%) [7]: 77%
Population Hoechst High Intensity Objects (%) [7]: 5%
Population Membrane Permeable-Phenotype (%) [7]: 0%
Population Mitochondria Different-Phenotype (%) [7]: 40%
Population Mitotic Cells (%) [7]: 50%
Population Normal (%) [7]: 94%
Population Pyknosed Nuclei (%) [7]: 9%
Population Tubulin-Different-Phenotype (%) [7]: 32%
Total Cell Count [7]: 463
Population Apoptotic (%) [8]: 54%
Population Fragmented Nuclei (%) [8]: 11%
Population Healthy Nuclei (%) [8]: 78%
Population Membrane Permeable-Phenotype (%) [8]: 1%
Population Mitochondria Different-Phenotype (%) [8]: 42%
Population Mitotic Cells (%) [8]: 45%
Population Pyknosed Nuclei (%) [8]: 10%
Population Tubulin-Different-Phenotype (%) [8]: 20%
Total Cell Count [8]: 534
Population Apoptotic (%) [9]: 36%
Population Fragmented Nuclei (%) [9]: 17%
Population Healthy Nuclei (%) [9]: 76%
Population Hoechst High Intensity Objects (%) [9]: 1%
Population Membrane Permeable-Phenotype (%) [9]: 1%
Population Mitochondria Different-Phenotype (%) [9]: 16%
Population Mitotic Cells (%) [9]: 63%
Population Normal (%) [9]: 98%
Population Pyknosed Nuclei (%) [9]: 5%
Population Tubulin-Different-Phenotype (%) [9]: 8%
Total Cell Count [9]: 1114
Population Apoptotic (%) [10]: 38%
Population Fragmented Nuclei (%) [10]: 16%
Population Hoechst High Intensity Objects (%) [10]: 2%
Population Membrane Permeable-Phenotype (%) [10]: 0%
Population Mitochondria Different-Phenotype (%) [10]: 23%
Population Mitotic Cells (%) [10]: 61%
Population Normal (%) [10]: 97%
Population Pyknosed Nuclei (%) [10]: 6%
Population Tubulin-Different-Phenotype (%) [10]: 9%
Total Cell Count [10]: 636
Population Apoptotic (%) [11]: 33%
Population Fragmented Nuclei (%) [11]: 17%
Population Healthy Nuclei (%) [11]: 75%
Population Hoechst High Intensity Objects (%) [11]: 4%
Population Membrane Permeable-Phenotype (%) [11]: 2%
Population Mitochondria Different-Phenotype (%) [11]: 32%
Population Mitotic Cells (%) [11]: 66%
Population Normal (%) [11]: 95%
Population Pyknosed Nuclei (%) [11]: 7%
Population Tubulin-Different-Phenotype (%) [11]: 17%
Total Cell Count [11]: 693
Population Apoptotic (%) [12]: 23%
Population Fragmented Nuclei (%) [12]: 14%
Population Healthy Nuclei (%) [12]: 78%
Population Membrane Permeable-Phenotype (%) [12]: 1%
Population Mitochondria Different-Phenotype (%) [12]: 21%
Population Mitotic Cells (%) [12]: 76%
Population Tubulin-Different-Phenotype (%) [12]: 11%
Total Cell Count [12]: 778
